Assay results taken from publication PMC5004525 (Pharmacognosy Research, 2016).
“Also recorded” adds a separate entry of the source.

Legend:
Format in all cases: biochemical
[1] = target: rat liver glutathione transferase enzyme; experiment: Inhibition of rat liver GST
Method in brief: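 Rat liver cytosol was the 100,000 ×g 60 min supernatant, taken after a 12,500 ×g spin of homogenate in 67 mM phosphate, pH 7.4, with 1.15% KCl. Assay used 0.125 mg/mL cytosol, 0.1 M potassium phosphate pH 6.5, 0.001 M GSH and CDNB, read at 340 nm for 5 min. Blanks used cytosol heat-denatured at 60°C for 20 min.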

human recombinant UGT1A1 = target: T1, human recombinant UGT1A1 (Homo sapiens, UniProt P22309); experiment: UGT-Glo luminescent inhibition assay, human recombinant UGT1A1
T1 sequence (P22309 26-533): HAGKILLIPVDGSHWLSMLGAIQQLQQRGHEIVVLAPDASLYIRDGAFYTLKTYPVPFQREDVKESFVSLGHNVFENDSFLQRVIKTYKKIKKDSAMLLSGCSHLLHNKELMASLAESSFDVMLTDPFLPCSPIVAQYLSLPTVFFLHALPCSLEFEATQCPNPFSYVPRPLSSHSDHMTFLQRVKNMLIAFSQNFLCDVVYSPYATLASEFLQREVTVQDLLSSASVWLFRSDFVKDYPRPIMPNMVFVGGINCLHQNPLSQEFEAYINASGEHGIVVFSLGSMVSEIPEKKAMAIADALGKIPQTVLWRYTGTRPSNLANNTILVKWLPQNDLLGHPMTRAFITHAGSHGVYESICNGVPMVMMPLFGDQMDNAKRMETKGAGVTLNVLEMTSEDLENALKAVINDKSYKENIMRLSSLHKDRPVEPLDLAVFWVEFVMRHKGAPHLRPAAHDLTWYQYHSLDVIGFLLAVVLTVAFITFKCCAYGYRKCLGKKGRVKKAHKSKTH
Method in brief: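 UGT-Glo luminescent assay at 37°C with 0.1 mg/mL UGT supersomes, 20 µM multienzyme substrate and 4 mM UDPGA. Incubation was 90 min for UGT1A1 and 60 min for UGT2B7. Reactions were stopped with luciferin detection reagent plus D-cysteine for 20 min at room temperature, then luminescence read. Control microsomes lacking UGT served as negative control. Extracts were tested at 0.1–1000 µg/mL and constituents at 0.02–200 µM. IC50 was fitted by nonlinear regression; three determinations from two experiments.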

[2] = tested on: rat liver UDP-glucuronosyltransferase enzyme (rat liver microsomes); experiment: Inhibition of rat liver UGT in rat liver microsomes; conditions: up to the highest concentration investigated
human recombinant UGT2B7 = target: T2, human recombinant UGT2B7 (Homo sapiens, UniProt P16662); experiment: UGT-Glo luminescent inhibition assay, human recombinant UGT2B7; conditions: human recombinant enzyme
T2 sequence (P16662 24-529): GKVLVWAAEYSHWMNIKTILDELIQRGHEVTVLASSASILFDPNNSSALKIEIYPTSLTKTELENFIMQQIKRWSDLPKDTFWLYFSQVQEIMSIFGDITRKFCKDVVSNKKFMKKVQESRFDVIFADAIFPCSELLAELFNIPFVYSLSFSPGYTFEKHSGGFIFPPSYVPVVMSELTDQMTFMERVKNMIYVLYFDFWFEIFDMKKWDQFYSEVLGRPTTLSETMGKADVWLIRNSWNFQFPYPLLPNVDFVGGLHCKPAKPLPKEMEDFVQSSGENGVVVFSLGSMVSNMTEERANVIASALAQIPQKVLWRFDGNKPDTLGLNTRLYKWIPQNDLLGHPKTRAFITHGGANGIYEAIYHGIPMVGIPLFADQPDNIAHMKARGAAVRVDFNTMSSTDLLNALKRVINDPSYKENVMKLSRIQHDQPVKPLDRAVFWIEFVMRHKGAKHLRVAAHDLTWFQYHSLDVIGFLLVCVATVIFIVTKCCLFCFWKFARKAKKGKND

[3] = target: human glutathione transferase Pi-1 (hGSTP1) (Homo sapiens, UniProt P09211); experiment: Inhibition of human GST Pi-1
Chain of human glutathione transferase Pi-1 (hGSTP1) (P09211 2-210 limits assumed): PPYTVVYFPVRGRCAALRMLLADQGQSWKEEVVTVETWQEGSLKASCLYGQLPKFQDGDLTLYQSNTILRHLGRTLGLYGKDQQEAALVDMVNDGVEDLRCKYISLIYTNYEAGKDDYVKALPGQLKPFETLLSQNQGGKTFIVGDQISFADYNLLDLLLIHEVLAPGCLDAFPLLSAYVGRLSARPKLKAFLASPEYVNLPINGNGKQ
Method in brief: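 Purified recombinant human GSTP1 (0.003 mg/mL) in 0.1 M potassium phosphate, pH 6.5, with 0.001 M GSH and CDNB as substrate. Test compounds were tested at 0.01–500 µM and extracts at 0.01–1000 µg/mL. CDNB–GSH conjugation was read at 340 nm over 20 min. The blank replaced enzyme with buffer. Activity is expressed as percent of no-inhibitor control, 5 replicates.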

**Q.** With Tannic acid [reference compound] as the compound, how does the “IC50, rat liver GST” value ([1]; CDNB substrate, mean ± SEM, n = 5) read?
**A.** 4.83 ± 2.29 µg/mL

**Q.** `CC(C)=CCCC(C)c1ccc(C)cc1` (centres unmarked) [Curcumene, curcumene] was tested. Which “inhibition of UGT1A1 (in words)” value (human recombinant UGT1A1; human recombinant enzyme) did it give?
**A.** weaker inhibition

**Q.** What about the “inhibition of rat liver UGT enzyme activity (in words)” value [2] of the same compound?
**A.** did not show any inhibition

**Q.** And the “inhibition of UGT2B7 (in words)” value (human recombinant UGT2B7)?
**A.** did not show any inhibition; also recorded: weaker inhibition

**Q.** And the “inhibition of hGSTP1 (in words)” value [3]?
**A.** did not show inhibition

**Q.** What about the “percentage of inhibition of hGSTP1 activity” value ([3]; at the highest concentration determined (compounds 500 µM)) of the same compound?
**A.** < 50%

**Q.** And the “inhibition of rat liver GST (in words)” value [1]?
**A.** very low inhibition or no inhibition

**Q.** How did the “inhibitory effect on UGT1A1 compared to UGT2B7” value (human recombinant UGT1A1; ratio of IC50 values UGT2B7/UGT1A1) turn out when `CC(C)=CCC[C@@H](C)c1ccc(C)c(O)c1` [Xanthorrhizol, xanthorrhizol] was run?
**A.** 3 times

**Q.** What about the “inhibition of hGSTP1 (in words)” value [3] of the same compound?
**A.** did not show inhibition

**Q.** What about the inhibition at 500 µM ([3]; read-out: percentage of inhibition of hGSTP1 activity) of the same compound?
**A.** < 50%

**Q.** What about the “inhibition of rat liver GST (in words)” value [1] of the same compound?
**A.** very low inhibition or no inhibition
